Results taken from ChEMBL document CHEMBL4308895, “A thiol-inducible and quick-response DNA cross-linking agent” (Bioorg Med Chem Lett, 2019).

Legend:
DNA = assay: Induction of Escherichia coli pBR322 DNA cross-linking at 1 mM after 12 hrs in presence of GSH by agarose gel electrophoresis relative to control; type: nucleic-acid assay
Procedure, shortened: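 Linearized pBR322 plasmid DNA in phosphate buffer pH 7.3 with 1 mM agent plus 2 mM GSH. Cross-linking resolved by denaturing alkaline agarose gel electrophoresis, untreated plasmid as control lane. Yield given as percent cross-linked DNA.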

[1] = Stability of the compound under electrospray ionisation mass spectra condition; type: physicochemical
[2] = L-valine reactivity in DMSO-d6/D2O mixture assessed as 1,4-Dihydroxy-2, 5-di-(trimethylammonium iodide-methyl)phenyl formation at 5 mM by 1H-NMR analysis
[3] = L-cysteine reactivity in pH 7.3 phosphate buffer assessed as color change from red to orange at 5 mM measured after 1 min; type: physicochemical; conditions: pH 7.3, 1 min, 5000 µM
Procedure, shortened: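 Agent at 5, 2.5 or 1 mM in phosphate buffer pH 7.3, mixed with L-Cys at twice the agent concentration (10, 5, 2 mM). Color change scored visually against agent-alone samples.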

[4] = Drug metabolism in pH 7.3 phosphate buffer saline assessed as 2, 4-dinitrobenzene sulfonic acid formation measured immediately by 1H-NMR analysis
[5] = Drug metabolism in pH 7.3 phosphate buffer saline assessed as 1,1'-(2-(2,4-dinitrophenylsulfonyloxy)-5-hydroxy-1,4-phenylene)bis(N,N,N-trimethylmethanaminium)iodide formation measured after 5 mins by 1H-NMR analysis
[6] = Glycine reactivity in DMSO-d6/D2O mixture assessed as 1,4-Dihydroxy-2, 5-di-(trimethylammonium iodide-methyl)phenyl formation at 5 mM by 1H-NMR analysis
[7] = L-arginine reactivity in DMSO-d6/D2O mixture assessed as 1,4-Dihydroxy-2, 5-di-(trimethylammonium iodide-methyl)phenyl formation at 5 mM by 1H-NMR analysis
[8] = Beta-alanine reactivity in DMSO-d6/D2O mixture assessed as 1,4-Dihydroxy-2, 5-di-(trimethylammonium iodide-methyl)phenyl formation at 5 mM by 1H-NMR analysis
[9] = L-proline reactivity in DMSO-d6/D2O mixture assessed as 1,4-Dihydroxy-2, 5-di-(trimethylammonium iodide-methyl)phenyl formation at 5 mM by 1H-NMR analysis
[10] = Drug metabolism in pH 7.3 phosphate buffer saline assessed as 1,4-Dihydroxy-2, 5-di-(trimethylammonium iodide-methyl)phenyl formation measured after 0.5 to 6 hrs by 1H-NMR analysis
[11] = Stability in pH 7.3 phosphate buffer saline measured within 1.5 hrs by 1H-NMR analysis; type: physicochemical; conditions: pH 7.3, 1.5 h

## C[N+](C)(C)Cc1cc(-c2ccc(O)c(C[N+](C)(C)C)c2)ccc1O.[I-].[I-]
DNA
  Activity: 0%
[1]
  Stability: Unstable

## C[N+](C)(C)Cc1cc(O)c(C[N+](C)(C)C)cc1O.[I-].[I-]
DNA
  Activity: 43%
[1]
  Stability: Unstable

## C[N+](C)(C)Cc1cc(OS(=O)(=O)c2ccc([N+](=O)[O-])cc2[N+](=O)[O-])c(C[N+](C)(C)C)cc1OS(=O)(=O)c1ccc([N+](=O)[O-])cc1[N+](=O)[O-].[I-].[I-]
[2]
  Drug metabolism: Metabolite not detected
[3]
  Drug metabolism: Metabolite_Detected
[4]
  Drug metabolism: Metabolite detected
[5]
  Drug metabolism: Metabolite detected
DNA
  Activity: 34%
[6]
  Drug metabolism: Metabolite not detected
[7]
  Drug metabolism: Metabolite not detected
[8]
  Drug metabolism: Metabolite not detected
[9]
  Drug metabolism: Metabolite not detected

## Cc1cc(C[N+](C)(C)C)c(OS(=O)(=O)c2ccc([N+](=O)[O-])cc2[N+](=O)[O-])c(C[N+](C)(C)C)c1.[I-].[I-]
[3]
  Drug metabolism: Metabolite_Detected
DNA
  Activity: 0%

## Cc1cc(C[N+](C)(C)C)c(O)c(C[N+](C)(C)C)c1.[I-].[I-]
DNA
  Activity: 0%
[1]
  Stability: Unstable

## C[N+](C)(C)Cc1cc(OS(=O)(=O)c2ccc([N+](=O)[O-])cc2[N+](=O)[O-])c(C[N+](C)(C)C)cc1O
[10]
  Drug metabolism: Metabolite not detected

## C[N+](C)(C)Cc1cc(-c2ccc(OS(=O)(=O)c3ccc([N+](=O)[O-])cc3[N+](=O)[O-])c(C[N+](C)(C)C)c2)ccc1OS(=O)(=O)c1ccc([N+](=O)[O-])cc1[N+](=O)[O-].[I-].[I-]
[11]
  Stability: Stable
[3]
  Drug metabolism: Metabolite_Detected
DNA
  Activity: 0%
